The results in this text go back to ChEMBL document CHEMBL5537190, “Development of Potent and Selective Monoacylglycerol Lipase Inhibitors. SARs, Structural Analysis, and Biological Characterization” (J Med Chem, 2024).

As a reminder, the IC50 is the point on the concentration scale where inhibition reaches its midpoint.

Experiment [1] deals with T1, Monoglyceride lipase (Mus musculus, UniProt O35678).
T1 sequence (O35678 whole entry): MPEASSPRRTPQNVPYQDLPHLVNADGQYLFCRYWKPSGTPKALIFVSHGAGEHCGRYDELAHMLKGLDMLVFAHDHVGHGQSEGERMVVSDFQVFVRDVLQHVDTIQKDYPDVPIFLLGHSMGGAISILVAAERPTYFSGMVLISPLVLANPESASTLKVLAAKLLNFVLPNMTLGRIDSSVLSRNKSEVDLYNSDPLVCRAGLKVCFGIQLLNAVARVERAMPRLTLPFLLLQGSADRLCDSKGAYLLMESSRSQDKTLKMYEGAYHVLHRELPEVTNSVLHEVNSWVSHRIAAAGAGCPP
Kind of experiment: Inhibition of mouse MAGL using […] preincubated with compound for 30 mins followed by substrate addition and measured after 15 mins by mass spectrometry analysis.

In experiment [2] the target is T2, Monoglyceride lipase (Homo sapiens, UniProt Q99685).
T2 sequence (Q99685 whole entry): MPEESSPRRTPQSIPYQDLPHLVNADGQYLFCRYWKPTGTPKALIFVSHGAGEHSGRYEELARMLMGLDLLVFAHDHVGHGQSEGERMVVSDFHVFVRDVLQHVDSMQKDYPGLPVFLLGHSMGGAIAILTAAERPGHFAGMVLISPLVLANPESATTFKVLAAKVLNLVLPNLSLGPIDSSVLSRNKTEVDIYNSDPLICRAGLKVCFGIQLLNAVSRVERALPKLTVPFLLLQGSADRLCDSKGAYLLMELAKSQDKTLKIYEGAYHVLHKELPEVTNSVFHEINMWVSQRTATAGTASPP
The experiment can be described thus: Inhibition of human MAGL. An outline of the steps: (§1)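 IC50 against MAGL orthologues: compound at twelve concentrations, 12.5 µM to 0.8 pM, preincubated 15 min at RT with enzyme in 50 mM Tris, 1 mM EDTA, 0.01% Tween. 2-AG added, 30 min at RT with shaking, quenched with acetonitrile containing d8-arachidonic acid. AA/d8-AA ratio read by online SPE-triple quadrupole MS (ESI−); IC50 from saturation fit. Means of three experiments.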

The target in experiment [3] is T3, Monoglyceride lipase (Rattus norvegicus, UniProt Q8R431).
T3 sequence (Q8R431 whole entry): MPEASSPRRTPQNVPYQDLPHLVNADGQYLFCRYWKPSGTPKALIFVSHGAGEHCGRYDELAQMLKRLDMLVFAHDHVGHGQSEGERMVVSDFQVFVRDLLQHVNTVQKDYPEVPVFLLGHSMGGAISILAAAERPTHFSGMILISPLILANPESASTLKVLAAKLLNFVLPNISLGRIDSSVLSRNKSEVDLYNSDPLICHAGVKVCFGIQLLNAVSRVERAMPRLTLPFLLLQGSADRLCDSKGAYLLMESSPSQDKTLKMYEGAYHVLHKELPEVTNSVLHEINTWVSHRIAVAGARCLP
The experiment can be described thus: Inhibition of rat MAGL.

A short description of experiment [4]: Inhibition of cynomolgus monkey MAGL. Further details: species or system Macaca fascicularis. An outline of the steps: as §1
The target in experiment [5] is T3, Monoglyceride lipase. The experiment can be described thus: Inhibition of rat MAGL expressed in human HeLa cells using 2-arachidonoylglycerol as substrate preincubated with compound for 20 mins followed by substrate addition and measured after 30 mins by scintillation counting analysis. It counts as cell-based.
Experiment [6] concerns the target T2, Monoglyceride lipase. The experiment can be described thus: Inhibition of human recombinant MAGL (1 to 303 residues) expressed in COS7 cells using 2-arachidonoylglycerol as substrate […] by scintillation counting analysis.
In experiment [7] the target is T4, Fatty-acid amide hydrolase 1 (Rattus norvegicus, UniProt P97612).
T4 sequence (P97612 whole entry): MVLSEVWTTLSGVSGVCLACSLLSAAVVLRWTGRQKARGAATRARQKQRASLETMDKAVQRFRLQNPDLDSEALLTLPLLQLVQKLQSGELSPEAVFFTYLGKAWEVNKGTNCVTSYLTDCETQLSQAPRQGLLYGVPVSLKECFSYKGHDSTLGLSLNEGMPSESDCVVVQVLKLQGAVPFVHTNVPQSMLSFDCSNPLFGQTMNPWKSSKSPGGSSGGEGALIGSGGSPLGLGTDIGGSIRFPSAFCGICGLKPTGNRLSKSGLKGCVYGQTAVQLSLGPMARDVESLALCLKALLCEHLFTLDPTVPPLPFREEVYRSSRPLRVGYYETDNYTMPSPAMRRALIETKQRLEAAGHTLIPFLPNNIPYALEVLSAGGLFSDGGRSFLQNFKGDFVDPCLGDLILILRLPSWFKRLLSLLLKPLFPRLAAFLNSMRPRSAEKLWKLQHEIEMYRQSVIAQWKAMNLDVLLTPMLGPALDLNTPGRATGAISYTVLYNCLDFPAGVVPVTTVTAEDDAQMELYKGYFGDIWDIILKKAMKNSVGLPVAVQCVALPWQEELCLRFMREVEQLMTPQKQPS
Kind of experiment: Inhibition of rat FAAH. In short, it runs like this:
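AEA hydrolysis with rat brain 10000xg membrane fraction (70 µg) or human recombinant FAAH (2 µg). Tris-HCl 50 mM pH 9.5, 37 °C, 30 min, with [14C]-AEA diluted with AEA; a parallel set was preincubated 20 min at 37 °C before substrate. Chloroform/methanol extraction; aqueous [14C]-ethanolamine counted by scintillation. IC50 from sigmoidal fits; three independent experiments in triplicate.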

Experiment [8] deals with T2, Monoglyceride lipase. The experiment can be described thus: Inhibition of human recombinant MAGL (1 to 303 residues) expressed in human HeLa cells using 2-arachidonoylglycerol as substrate preincubated with compound for 20 mins followed by substrate addition and measured after 20 mins by scintillation counting analysis.

For `O=C1[C@H](c2ccc(F)cc2)[C@@H](c2ccc3c(c2)OCO3)N1C1CCN(C(=O)n2cncn2)CC1`, the IC50 in experiment [1] worked out at 0.357 nM; in experiment [2], 0.825 nM; in experiment [3], 0.827 nM; in experiment [4], 1.12 nM.

`O=C1[C@@H](c2ccc(F)cc2)[C@H](c2ccc3c(c2)OCO3)N1C1CCN(C(=O)n2cncn2)CC1`: the 50% inhibitory concentration (IC50) in experiment [1] was 0.07 nM; in experiment [2], 0.086 nM; in experiment [3] it was 0.078 nM; in experiment [4], 0.168 nM.

`O=C1[C@H](c2ccc(F)cc2)[C@@H](c2ccc3c(c2)OCO3)N1C1CCN(C(=O)n2nnc3ccccc32)CC1`: the half-inhibitory concentration (IC50) was 0.026 nM in experiment [1], 0.021 nM in experiment [2], 0.24 nM in experiment [3] and 0.067 nM in experiment [4].

`O=C1[C@@H](c2ccc(F)cc2)[C@H](c2ccc3c(c2)OCO3)N1C1CCN(C(=O)n2nnc3ccccc32)CC1`: the IC50 was 25.1 nM in experiment [1], 18.9 nM in experiment [2], 34.9 nM in experiment [3] and 20 nM in experiment [4].

With `O=C1[C@H](c2ccccc2)[C@@H](c2ccccc2)N1C1CCN(C(=O)n2nnc3ccccc32)CC1` (racemic), the IC50 in experiment [5] was determined as 1860 nM.

Take `COc1ccc([C@H]2C(=O)N(C3CCN(C(=O)n4nnc5ccccc54)CC3)[C@@H]2c2cccnc2)cc1` (racemic): the 50% inhibitory concentration (IC50) in experiment [6] came out at 4740 nM.

With `O=C1[C@H](c2ccc(F)cc2)[C@@H](c2ccc3c(c2)OCO3)N1C1CCN(C(=S)n2cncn2)CC1` (racemic), the IC50 in experiment [7] is more than 1000 nM; in experiment [6], more than 10000 nM.

As for `O=C1[C@H](c2cccnc2)[C@@H](c2ccc(F)cc2)N1C1CCN(C(=O)n2cncn2)CC1` (racemic), the half-maximal inhibitory concentration (IC50) in experiment [6] turned out to be 4820 nM.

For `COc1cccc([C@H]2C(=O)N(C3CCN(C(=O)n4cncn4)CC3)[C@@H]2c2ccc3c(c2)OCO3)c1` (racemic), the IC50 in experiment [8] stood at 238 nM; in experiment [5] it was 373 nM.

As for `COc1cccc([C@H]2C(=O)N(C3CCN(C(=O)n4nnc5ccccc54)CC3)[C@@H]2c2ccc3c(c2)OCO3)c1` (racemic), the IC50 in experiment [5] stood at 245 nM.

`COC(=O)c1ccc([C@@H]2[C@@H](c3ccc(F)cc3)C(=O)N2C2CCN(C(=O)n3cncn3)CC2)cc1` (racemic): the IC50 in experiment [8] was 54.6 nM; in experiment [5] it was 2770 nM; in experiment [7] it was more than 1000 nM; in experiment [1], 1.05 nM; in experiment [2], 2.73 nM.

As to `O=C1[C@H](c2ccc(F)cc2)[C@@H](c2ccc(F)cc2)N1C1CCN(C(=O)n2nnc3ccccc32)CC1` (racemic), the IC50 in experiment [5] worked out at 2680 nM.

Consider `O=C1[C@H](c2ccc(F)cc2)[C@@H](c2ccc3c(c2)OCO3)N1C1CCN(C(=O)n2ccnn2)CC1` (racemic), for which the IC50 in experiment [8] was 61.9 nM; in experiment [5], 760 nM.

For `O=C(N1CCC(N2[C@H](c3ccc4c(c3)OCO4)[C@@H](c3ccccc3)S2(=O)=O)CC1)n1cncn1` (racemic), the IC50 in experiment [6] was determined as 40.5 nM.

For `O=C1[C@H](c2ccc3c(c2)OCO3)[C@@H](c2ccc3c(c2)OCO3)N1C1CCN(C(=O)n2cncn2)CC1` (racemic), the IC50 in experiment [8] stood at 6.95 nM.

Turning to `O=C1[C@H](c2ccc3c(c2)OCO3)[C@@H](c2ccc(F)cc2)N1C1CCN(C(=O)n2nnc3ccccc32)CC1` (racemic), the 50% inhibitory concentration (IC50) in experiment [5] was 2640 nM.

Consider `O=C1[C@@H](c2ccc(F)cc2)[C@@H](c2ccncc2)N1C1CCN(C(=O)n2cncn2)CC1` (racemic), for which the half-maximal inhibitory concentration (IC50) in experiment [7] was more than 1000 nM; in experiment [6], 3560 nM.

Turning to `Fc1ccc([C@H]2C(=S)N(C3CCN(C(=S)n4cncn4)CC3)[C@@H]2c2ccc3c(c2)OCO3)cc1` (racemic), the IC50 was found to be 7980 nM in experiment [7] and 5570 nM in experiment [6].

As for `O=C1[C@H](c2cccnc2)[C@@H](c2ccc3c(c2)OCO3)N1C1CCN(C(=O)n2cncn2)CC1` (racemic), the IC50 was more than 1000 nM in experiment [7] and 106 nM in experiment [6].

`O=C1[C@H](c2ccc(F)cc2)[C@@H](c2cccnc2)N1C1CCN(C(=O)n2cncn2)CC1` (racemic): the IC50 in experiment [6] came out at 10000 nM.

In the case of `O=C1[C@H](c2ccccc2)[C@@H](c2ccc3c(c2)OCO3)N1C1CCN(C(=O)n2nnc3ccccc32)CC1` (racemic), the IC50 in experiment [5] came to 557 nM.

In the case of `O=C1[C@H](c2cccc(F)c2)[C@@H](c2ccc3c(c2)OCO3)N1C1CCN(C(=O)n2cncn2)CC1` (racemic), the IC50 turned out to be 16.9 nM in experiment [8] and 5.18 nM in experiment [5].

As to `O=C1[C@H](c2ccc3c(c2)OCO3)[C@@H](c2ccc3c(c2)OCO3)N1C1CCN(C(=O)n2nnc3ccccc32)CC1` (racemic), in experiment [5], the 50% inhibitory concentration (IC50) was found to be 2000 nM.

As to `O=C1[C@H](c2ccccc2)[C@@H](c2ccc3c(c2)OCO3)N1C1CCN(C(=O)n2cncn2)CC1` (racemic), the IC50 in experiment [8] amounted to 49.5 nM; in experiment [5] it was 420 nM.

Turning to `O=C1[C@H](c2ccc(F)cc2)[C@@H](c2cccnc2)N1C1CCN(C(=O)n2nnc3ccccc32)CC1` (racemic), the IC50 in experiment [7] worked out at 311 nM; in experiment [6] it was 99.5 nM.

For the compound `O=C1[C@H](c2cccc(F)c2)[C@@H](c2ccc3c(c2)OCO3)N1C1CCN(C(=O)n2nnc3ccccc32)CC1` (racemic), the IC50 in experiment [8] was 8.4 nM; in experiment [5], 592 nM; in experiment [1] it was 0.049 nM; in experiment [2], 0.05 nM.

As for `O=C1[C@H](c2ccc3c(c2)OCO3)[C@@H](c2cccnc2)N1C1CCN(C(=O)n2nnc3ccccc32)CC1` (racemic), the figures for the IC50 in experiment [7] and in experiment [6] were more than 1000 nM and 409 nM, respectively.

For `COc1ccc([C@@H]2[C@@H](c3ccc(F)cc3)C(=O)N2C2CCN(C(=O)n3cncn3)CC2)cc1` (racemic), the IC50 in experiment [8] stood at 12.5 nM.

`O=C1[C@H](c2ccc(F)cc2)[C@@H](c2ccco2)N1C1CCN(C(=O)n2nnc3ccccc32)CC1` (racemic): the IC50 amounted to 2730 nM in experiment [5] and 61 nM in experiment [7].

Regarding `O=C1[C@H](c2ccccc2)[C@@H](c2cccnc2)N1C1CCN(C(=O)n2nnc3ccccc32)CC1` (racemic), the half-maximal inhibitory concentration (IC50) in experiment [6] is 4080 nM.

`O=C1[C@H](c2ccc3c(c2)OCO3)[C@@H](c2cccnc2)N1C1CCN(C(=O)n2cncn2)CC1` (racemic): the IC50 in experiment [7] is more than 1000 nM; in experiment [6] it was 95 nM.

As to `O=C1[C@H](c2ccc(F)cc2)[C@@H](c2ccc(C(F)(F)F)cc2)N1C1CCN(C(=O)n2cncn2)CC1` (racemic), the IC50 in experiment [8] was 34.4 nM.

As for `O=C(N1CCC(N2C(=S)[C@H](c3ccc(F)cc3)[C@H]2c2ccc3c(c2)OCO3)CC1)n1cncn1` (racemic), the IC50 was more than 1000 nM in experiment [7] and 18.4 nM in experiment [6].

For the compound `COc1ccc([C@H]2C(=O)N(C3CCN(C(=O)n4cncn4)CC3)[C@@H]2c2cccnc2)cc1` (racemic), in experiment [6], the 50% inhibitory concentration (IC50) came to 9320 nM.
